Results reported in ChEMBL document CHEMBL1649290, “Correlation of in vitro activity, serum levels, and in vivo efficacy of posaconazole against Rhizopus microsporus in a murine disseminated infection” (Antimicrob Agents Chemother, 2009).
≈ marks a conversion by molar mass, not a printed value. Calls of active or inactive are those of the source. The calls are words filed in the database; no cut-off is given here.

Tests used:
[1] = Antifungal activity against Rhizopus microsporus CBS 102277 by broth microdilution method; type: functional
Procedure, shortened: (§1)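 CLSI broth microdilution reference method for molds, run on clinical R. microsporus isolates. Isolates were stored at −80°C and subcultured on potato dextrose agar at 35°C before testing. Breakpoints: intermediate 2 μg/ml, resistant ≥4 μg/ml.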

[2] = Antifungal activity against Rhizopus microsporus IHEM 5234 by broth microdilution method; type: functional; procedure, shortened: as §1
[3] = Antifungal activity against Rhizopus microsporus IHEM 9503 by broth microdilution method; type: functional
Procedure, shortened: (§2)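 Clinical isolates kept at −80°C and subcultured on potato dextrose agar at 35°C before testing. MICs were determined by broth microdilution following the CLSI reference guidelines for filamentous fungi (molds), as part of a 15-strain panel tested against seven antifungal agents.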

[4] = Antifungal activity against Rhizopus microsporus UTHSC 07-371 by broth microdilution method; type: functional; procedure, shortened: as §2
[5] = Antifungal activity against Rhizopus microsporus IHEM 18821 by broth microdilution method; type: functional; procedure, shortened: as §2
[6] = Antifungal activity against Rhizopus microsporus FMR 3542 by broth microdilution method; type: functional; procedure, shortened: as §1
[7] = Antifungal activity against Rhizopus microsporus IHEM 13267 by broth microdilution method; type: functional; procedure, shortened: as §2
[8] = Antifungal activity against Rhizopus microsporus UTHSC R-3466 by broth microdilution method; type: functional; procedure, shortened: as §1
[9] = Antifungal activity against Rhizopus microsporus IHEM 15210 by broth microdilution method; type: functional; procedure, shortened: as §2
[10] = Antifungal activity against Rhizopus microsporus IHEM 4770 by broth microdilution method; type: functional; procedure, shortened: as §2
[11] = Antifungal activity against Rhizopus microsporus UTHSC 04-3294 by broth microdilution method; type: functional; procedure, shortened: as §2
[12] = Antifungal activity against Rhizopus microsporus IHEM 10123 by broth microdilution method; type: functional; procedure, shortened: as §2
[13] = Antifungal activity against Rhizopus microsporus UTHSC 01-983 by broth microdilution method; type: functional; procedure, shortened: as §1
[14] = Antifungal activity against Rhizopus microsporus IHEM 13311 by broth microdilution method; type: functional; procedure, shortened: as §2
[15] = Antifungal activity against Rhizopus microsporus UTHSC 03-1802 by broth microdilution method; type: functional; procedure, shortened: as §2
[16] = Drug level in serum of OF1 mouse infected with Rhizopus microsporus UTHSC 01-983 at 40 mg/kg, po QD for 5 days measured after 3 hrs post last dose; type: ADME, organism-based; design: dose 40 mg/kg, route oral; conditions: read-out: Drug uptake
Procedure, shortened: (§3)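 Immunosuppressed OF1 mice were infected i.v. (5 per group) and dosed orally at 40 mg/kg once daily or 20 mg/kg twice daily for 5 days. Sera were taken 3 h and 24 h after the last dose. Drug was measured by agar bioassay with Candida parapsilosis ATCC 22019 in yeast nitrogen broth, against standards of 0.125–10 μg/ml. Samples were run in duplicate, and the mean of four zone readings was read from the standard curve.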

[17] = Drug level in serum of OF1 mouse infected with Rhizopus microsporus FMR 3542 at 20 mg/kg, po BID for 5 days measured after 3 hrs post last dose; type: ADME, organism-based; design: dose 20 mg/kg, route oral; conditions: read-out: Drug uptake; procedure, shortened: as §3
[18] = Drug level in serum of OF1 mouse infected with Rhizopus microsporus FMR 3542 at 40 mg/kg, po QD measured after 3 hrs post last dose; type: ADME, organism-based; design: dose 40 mg/kg, route oral; conditions: read-out: Drug uptake; procedure, shortened: as §3
[19] = Drug level in serum of OF1 mouse infected with Rhizopus microsporus UTHSC 01-983 at 20 mg/kg, po BID for 5 days measured after 3 hrs post last dose; type: ADME, organism-based; design: dose 20 mg/kg, route oral; conditions: read-out: Drug uptake; procedure, shortened: as §3
[20] = Drug level in serum of OF1 mouse infected with Rhizopus microsporus UTHSC 01-983 at 20 mg/kg, po BID for 5 days measured after 24 hrs post last dose; type: ADME, organism-based; design: dose 20 mg/kg, route oral; conditions: read-out: Drug uptake; procedure, shortened: as §3
Rhizopus microsporus [21] = assay: Antifungal activity against Rhizopus microsporus IHEM 4770 infected in OF1 mouse assessed as reduction in fungal load in brain at 40 mg/kg, QD for 5 days; type: functional, organism-based; design: dose 40 mg/kg
Procedure, shortened: (§4)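 Male OF1 mice (30 g) were immunosuppressed 1 day before infection with cyclophosphamide 200 mg/kg i.p. plus 5-fluorouracil 150 mg/kg i.v., then given 2 × 10^3 CFU i.v. (IHEM 4770: 1 × 10^4 CFU). Oral dosing was 40 mg/kg once daily or 20 mg/kg twice daily, starting 24 h post-challenge; ceftazidime s.c. was given on days 1–7. […], 10 mice per group were killed, and brain and kidney homogenates were plated on PDA (18–24 h, 35°C) for CFU.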

Rhizopus microsporus [22] = assay: Antifungal activity against Rhizopus microsporus UTHSC R-3466 infected in OF1 mouse assessed as reduction in fungal load in kidney at 20 mg/kg, QD for 5 days; type: functional, organism-based; design: dose 20 mg/kg
Rhizopus microsporus [23] = assay: Antifungal activity against Rhizopus microsporus FMR 3542 infected in OF1 mouse assessed as reduction in fungal load in brain at 40 mg/kg, QD for 5 days; type: functional, organism-based; design: dose 40 mg/kg; procedure, shortened: as §4
Rhizopus microsporus [24] = assay: Antifungal activity against Rhizopus microsporus IHEM 4770 infected in OF1 mouse assessed as reduction in fungal load in brain at 20 mg/kg, QD for 5 days; type: functional, organism-based; design: dose 20 mg/kg
[25] = Drug level in serum of OF1 mouse infected with Rhizopus microsporus FMR 3542 at 20 mg/kg, po BID for 5 days measured after 24 hrs post last dose; type: ADME, organism-based; design: dose 20 mg/kg, route oral; conditions: read-out: Drug uptake; procedure, shortened: as §3
[26] = Drug level in serum of OF1 mouse infected with Rhizopus microsporus UTHSC 01-983 at 40 mg/kg, po QD for 5 days measured after 24 hrs post last dose; type: ADME, organism-based; design: dose 40 mg/kg, route oral; conditions: read-out: Drug uptake; procedure, shortened: as §3
Rhizopus microsporus [27] = assay: Antifungal activity against Rhizopus microsporus UTHSC 01-983 infected in OF1 mouse assessed as reduction in fungal load in brain at 20 mg/kg, QD for 5 days; type: functional, organism-based; design: dose 20 mg/kg
[28] = Drug level in serum of OF1 mouse infected with Rhizopus microsporus FMR 3542 at 40 mg/kg, po QD measured after 24 hrs post last dose; type: ADME, organism-based; design: dose 40 mg/kg, route oral; conditions: read-out: Drug uptake; procedure, shortened: as §3

Row | SMILES | MIC [1] [µg/mL] | MIC [2] [µg/mL] | MIC [3] [µg/mL] | MIC [4] [µg/mL] | MIC [5] [µg/mL] | MIC [6] [µg/mL] | MIC [7] [µg/mL] | MIC [8] [µg/mL] | MIC [9] [µg/mL] | MIC [10] [µg/mL] | MIC [11] [µg/mL] | MIC [12] [µg/mL] | MIC [13] [µg/mL] | MIC [14] [µg/mL] | MIC [15] [µg/mL] | other results
1 | C[C@@H]1[C@H](O)[C@@H](C)/C=C/C=C/C=C/C=C/C=C/C=C/C=C/[C@H](O[C@@H]2O[C@H](C)[C@@H](O)[C@H](N)[C@@H]2O)C[C@@H]2O[C@](O)(C[C@@H](O)C[C@@H](O)[C@H](O)CC[C@@H](O)C[C@@H](O)CC(=O)O[C@H]1C)C[C@H](O)[C@H]2C(=O)O | 0.5 (≈ 0.541 µM) | 0.5 (≈ 0.541 µM) | 0.5 (≈ 0.541 µM) | 1 (≈ 1.08 µM) | 0.5 (≈ 0.541 µM) | 0.5 (≈ 0.541 µM) | 0.5 (≈ 0.541 µM) | 0.5 (≈ 0.541 µM) | 0.5 (≈ 0.541 µM) | 0.5 (≈ 0.541 µM) | 1 (≈ 1.08 µM) | 0.5 (≈ 0.541 µM) | 0.5 (≈ 0.541 µM) | 0.5 (≈ 0.541 µM) | 1 (≈ 1.08 µM) | –
2 | CC[C@@H]([C@H](C)O)n1ncn(-c2ccc(N3CCN(c4ccc(OC[C@@H]5CO[C@@](Cn6cncn6)(c6ccc(F)cc6F)C5)cc4)CC3)cc2)c1=O [POSACONAZOLE] | 0.5 (≈ 0.713 µM) | 0.25 (≈ 0.357 µM) | 0.5 (≈ 0.713 µM) | 0.25 (≈ 0.357 µM) | 1 (≈ 1.43 µM) | 2 (≈ 2.85 µM) | 0.5 (≈ 0.713 µM) | 0.25 (≈ 0.357 µM) | 0.5 (≈ 0.713 µM) | 2 (≈ 2.85 µM) | 0.25 (≈ 0.357 µM) | 1 (≈ 1.43 µM) | 0.25 (≈ 0.357 µM) | 0.5 (≈ 0.713 µM) | 0.25 (≈ 0.357 µM) | concentration at 3 h [16]: 5960 ng/mL; concentration at 3 h [17]: 8040 ng/mL; concentration at 3 h [18]: 5310 ng/mL; concentration at 3 h [19]: 7600 ng/mL; concentration at 24 h [20]: 2040 ng/mL; Activity (Rhizopus microsporus [21]): Active; Activity (Rhizopus microsporus [22]): Active; Activity (Rhizopus microsporus [23]): Active; Activity (Rhizopus microsporus [24]): Active; concentration at 24 h [25]: 2150 ng/mL; concentration at 24 h [26]: 1050 ng/mL; Activity (Rhizopus microsporus [27]): Active; concentration at 24 h [28]: 950 ng/mL
3 | CCC(C)n1ncn(-c2ccc(N3CCN(c4ccc(OCC5COC(Cn6cncn6)(c6ccc(Cl)cc6Cl)O5)cc4)CC3)cc2)c1=O (stereo not drawn) | 1 (≈ 1.42 µM) | 1 (≈ 1.42 µM) | 4 (≈ 5.67 µM) | 1 (≈ 1.42 µM) | 2 (≈ 2.83 µM) | 1 (≈ 1.42 µM) | 1 (≈ 1.42 µM) | 1 (≈ 1.42 µM) | 1 (≈ 1.42 µM) | 2 (≈ 2.83 µM) | 1 (≈ 1.42 µM) | 2 (≈ 2.83 µM) | 1 (≈ 1.42 µM) | 1 (≈ 1.42 µM) | 1 (≈ 1.42 µM) | –
4 | C[C@@H](c1ncncc1F)[C@](O)(Cn1cncn1)c1ccc(F)cc1F | 4 (≈ 11.5 µM) | 4 (≈ 11.5 µM) | – | – | – | 4 (≈ 11.5 µM) | – | 4 (≈ 11.5 µM) | – | – | – | – | 4 (≈ 11.5 µM) | – | – | –
